Assays:
Format in all cases: functional
C-33-A [1] = experiment: Anticancer activity against human C-33-A cells assessed as cell growth inhibition measured after 72 hrs by DAPI staining based analysis
Summary of the method: (§1)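 Cells were seeded, and DNA content at 24 h after seeding (T0) was read by imaging of fixed, DAPI-stained cells. Cells were then exposed to a range of drug concentrations for a further 72 h (T72) and DNA content was read again. T72 values were normalized to T0, and GI50 was taken from curve fits as the concentration giving 50% growth inhibition relative to T0 and Ymax.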

COLO-320-HSR = experiment: Anticancer activity against human COLO 320HSR cells assessed as cell growth inhibition measured after 72 hrs by DAPI staining based analysis; summary of the method: as §1
G-402 = experiment: Anticancer activity against human G-402 cells assessed as cell growth inhibition measured after 72 hrs by DAPI staining based analysis
Summary of the method: (§2)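 Cells seeded, DAPI-stained DNA content of fixed cells read by imaging 24 h after seeding (T0), and again after a further 72 h exposure to a range of drug concentrations (T72). T72 values were normalized to T0. Curve fits gave the concentration producing 50% growth inhibition relative to T0 and Ymax (GI50).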

HCC 2998 = experiment: Anticancer activity against human HCC 2998 cells assessed as cell growth inhibition measured after 72 hrs by DAPI staining based analysis; summary of the method: as §2
M14 = experiment: Anticancer activity against human M14 cells assessed as cell growth inhibition measured after 72 hrs by DAPI staining based analysis
NCI-H2052 = experiment: Anticancer activity against human NCI-H2052 cells assessed as cell growth inhibition measured after 72 hrs by DAPI staining based analysis
NCI-H596 = experiment: Anticancer activity against human NCI-H596 cells assessed as cell growth inhibition measured after 72 hrs by DAPI staining based analysis
RD = experiment: Anticancer activity against human RD cells assessed as cell growth inhibition measured after 72 hrs by DAPI staining based analysis
SCC-4 = experiment: Anticancer activity against human SCC-4 cells assessed as cell growth inhibition measured after 72 hrs by DAPI staining based analysis
SNU1 = experiment: Anticancer activity against human SNU1 cells assessed as cell growth inhibition measured after 72 hrs by DAPI staining based analysis
ST486 = experiment: Anticancer activity against human ST486 cells assessed as cell growth inhibition measured after 72 hrs by DAPI staining based analysis
SW1463 [2] = experiment: Anticancer activity against human SW1463 cells assessed as cell growth inhibition measured after 72 hrs by DAPI staining based analysis
SW-403 = experiment: Anticancer activity against human SW403 cells assessed as cell growth inhibition measured after 72 hrs by DAPI staining based analysis
[3] = Anticancer activity against human SW579 cells assessed as cell growth inhibition measured after 72 hrs by DAPI staining based analysis
SW756 = experiment: Anticancer activity against human SW756 cells assessed as cell growth inhibition measured after 72 hrs by DAPI staining based analysis
SW780 = experiment: Anticancer activity against human SW780 cells assessed as cell growth inhibition measured after 72 hrs by DAPI staining based analysis
T47D = experiment: Anticancer activity against human T47D cells assessed as cell growth inhibition measured after 72 hrs by DAPI staining based analysis
THP-1 = experiment: Anticancer activity against human THP-1 cells assessed as cell growth inhibition measured after 72 hrs by DAPI staining based analysis
UACC-257 = experiment: Anticancer activity against human UACC-257 cells assessed as cell growth inhibition measured after 72 hrs by DAPI staining based analysis
A-427 = experiment: Anticancer activity against human A-427 cells assessed as cell doubling measured for 72 hrs by DAPI staining based analysis
BT-20 = experiment: Anticancer activity against human BT-20 cells assessed as cell doubling measured for 72 hrs by DAPI staining based analysis
[4] = Anticancer activity against human C32TG cells assessed as cell doubling measured for 72 hrs by DAPI staining based analysis
C-33-A [5] = experiment: Anticancer activity against human C-33-A cells assessed as cell doubling measured for 72 hrs by DAPI staining based analysis
C3A = experiment: Anticancer activity against human C3A cells assessed as cell doubling measured for 72 hrs by DAPI staining based analysis
CGTH-W-1 = experiment: Anticancer activity against human CGTH-W-1 cells assessed as cell doubling measured for 72 hrs by DAPI staining based analysis
H4 = experiment: Anticancer activity against human H4 cells assessed as cell doubling measured for 72 hrs by DAPI staining based analysis
HEC-1B cell line = experiment: Anticancer activity against human HEC-1B cells assessed as cell doubling measured for 72 hrs by DAPI staining based analysis
K562 = experiment: Anticancer activity against human K562 cells assessed as cell doubling measured for 72 hrs by DAPI staining based analysis
LOX IMVI = experiment: Anticancer activity against human LOX IMVI cells assessed as cell doubling measured for 72 hrs by DAPI staining based analysis
LS-1034 = experiment: Anticancer activity against human LS1034 cells assessed as cell doubling measured for 72 hrs by DAPI staining based analysis
NCI-H2170 = experiment: Anticancer activity against human NCI-H2170 cells assessed as cell doubling measured for 72 hrs by DAPI staining based analysis
NCI-H520 = experiment: Anticancer activity against human NCI-H520 cells assessed as cell doubling measured for 72 hrs by DAPI staining based analysis
NCI-N87 = experiment: Anticancer activity against human NCI-N87 cells assessed as cell doubling measured for 72 hrs by DAPI staining based analysis
OVCAR-3 = experiment: Anticancer activity against human OVCAR-3 cells assessed as cell doubling measured for 72 hrs by DAPI staining based analysis
SJRH30 = experiment: Anticancer activity against human SJRH30 cells assessed as cell doubling measured for 72 hrs by DAPI staining based analysis
SK-N-AS = experiment: Anticancer activity against human SK-N-AS cells assessed as cell doubling measured for 72 hrs by DAPI staining based analysis
SNU-423 = experiment: Anticancer activity against human SNU-423 cells assessed as cell doubling measured for 72 hrs by DAPI staining based analysis
SW1463 [6] = experiment: Anticancer activity against human SW1463 cells assessed as cell doubling measured for 72 hrs by DAPI staining based analysis
SW 954 = experiment: Anticancer activity against human SW 954 cells assessed as cell doubling measured for 72 hrs by DAPI staining based analysis
NCI-H460 [7] = experiment: Antitumor activity against human NCI-H460 cells in xenograft model assessed as difference between median time to endpoint time of treated versus control group at 125 mg/kg
NCI-H460 [8] = experiment: Antitumor activity against human NCI-H460 cells in xenograft model assessed as difference between median time to endpoint time of treated versus control group at 62.5 mg/kg
MCF7 = experiment: Antitumor activity against human MCF7 cells in xenograft model assessed as tumor growth delay at 62.5 mg/kg relative to control
MDA-MB-231 = experiment: Antitumor activity against human MDA-MB-231 cells in xenograft model assessed as tumor growth delay at 125 mg/kg relative to control

- GI50 (COLO-320-HSR): 153 nM
- GI50 (HCC 2998): 29 nM
- GI50 (NCI-H2052): 44 nM
- GI50 (NCI-H596): 5020 nM
- GI50 (SNU1): > 10000 nM
- GI50 (SW1463 [2]): 31 nM
- GI50 (SW-403): 24 nM
- GI50 (SW756): 35 nM
- GI50 (SW780): 30 nM
- GI50 (T47D): 29 nM
- GI50 (THP-1): 12 nM
SMILES: CC(C)Oc1ccc(C(=O)N[C@H](CNC(=O)CN(C)C)Cc2ccc(-c3cn4cccc([C@H](C)O)c4n3)cc2)cc1Cl [GSK-923295A]
- GI50 (C-33-A [1]): 47 nM
- GI50 (G-402): 31 nM
- GI50 (M14): 27 nM
- GI50 (RD): 28 nM
- GI50 (SCC-4): 28 nM
- GI50 (ST486): 26 nM
- GI50 [3]: 26 nM
- GI50 (UACC-257): 32 nM
- Activity (A-427): 2.46
- Activity (BT-20): 4.17
- Activity [4]: 1.21
- Activity (C-33-A [5]): 3.13
- Activity (C3A): 2.23
- Activity (CGTH-W-1): 3.66
- Activity (H4): 2.64
- Activity (HEC-1B cell line): 2.04
- Activity (K562): 3.52
- Activity (LOX IMVI): 2.32
- Activity (LS-1034): 1.73
- Activity (NCI-H2170): 1.69
- Activity (NCI-H520): 2.15
- Activity (NCI-N87): 2.53
- Activity (OVCAR-3): 1.56
- Activity (SJRH30): 2.12
- Activity (SK-N-AS): 2.37
- Activity (SNU-423): 1.44
- Activity (SW1463 [6]): 1.22
- Activity (SW 954): 1.62
- Time (NCI-H460 [7]): 37.2 days
- Time (NCI-H460 [8]): 15.4 days
- Activity (MCF7): 20%
- Activity (MDA-MB-231): 99%
